Where two headings read alike, the source gives them in different places. Marks after values point to notes of the source that are not given here. Residues, ends and D or L forms follow the SMILES beside them.
Legend:
[1] = for Cmax: 20-min i.v. infusion, n=12, estimate (SE); for AUCτ / λz: i.v. infusion, n=12, pooled
[2] = tested on: LPS-induced ALI; conditions: single subcutaneous injection 25 mg/kg; cited from earlier work
[3] = Serum biochemistry of cynomolgus monkeys at the end of treatment; format: in vivo; conditions: female, median (IQR)
Summary of the method: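 GLP 10-day study in male and female cynomolgus monkeys (n = 3-5/sex/group) dosed once daily with 0 (placebo), 5, 10 or 15 mg/kg test compound by i.v. infusion over 60 ± 5 min. Hematology, serum chemistry and coagulation were taken at end of treatment and reported as median (IQR). Dose groups were compared by Kruskal-Wallis with Dunn's multiple comparison test.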

CC[C@H](C)[C@@H]1NC(=O)[C@@H]2CSSC[C@H](NC(=O)[C@H](CCCNC(=N)N)NC(=O)[C@@H]3CSSC[C@H](NC1=O)C(=O)N[C@@H]([C@@H](C)O)C(=O)N[C@@H](CCCNC(=N)N)C(=O)NCC(=O)N[C@@H](Cc1ccccc1)C(=O)N3)C(=O)N[C@@H](CC(C)C)C(=O)N[C@H]1CSSC[C@H](NC(=O)[C@H](C(C)C)NC(=O)CNC(=O)[C@H](CCCNC(=N)N)NC(=O)[C@H](CCCNC(=N)N)NC1=O)C(=O)N[C@@H](CCCNC(=N)N)C(=O)N2 [RTD-1, Rhesus theta (θ) defensin-1] (HELM PEPTIDE1{G.F.C.R.C.L.C.R.R.G.V.C.R.C.I.C.T.R}$PEPTIDE1,PEPTIDE1,3:R3-16:R3|PEPTIDE1,PEPTIDE1,5:R3-14:R3|PEPTIDE1,PEPTIDE1,7:R3-12:R3|PEPTIDE1,PEPTIDE1,1:R1-18:R2$$$V2.0)
Cmax ([1]; 5 mg/kg Day 1): 7,468 (1,202)^b ng/mL
AUCτ ([1]; 5 mg/kg Day 1): 14,956 ng · h/mL
λz ([1]; 5 mg/kg Day 1): 0.056 h⁻¹
AUCτ ([1]; 5 mg/kg Day 7): 12,468 ng · h/mL
λz ([1]; 5 mg/kg Day 7): 0.104 h⁻¹
AUCτ on day 7 lower than AUC0-∞ on day 1 ([1]; 5 mg/kg/day): 22%
Cmax ([1]; 10 mg/kg Day 1): 27,533 (1,419)* ng/mL
AUCτ ([1]; 10 mg/kg Day 1): 41,669 ng · h/mL
λz ([1]; 10 mg/kg Day 1): 0.148 h⁻¹
λz ([1]; 10 mg/kg Day 7): 0.133 h⁻¹
AUCτ on day 7 lower than AUC0-∞ on day 1 ([1]; 10 mg/kg/day): 19%
Cmax ([1]; 20 mg/kg Day 1): 35,400 (5,350)# ng/mL
λz ([1]; 20 mg/kg Day 1): 0.221 h⁻¹
plasma levels during the recovery period (day 25) ([1]; all rats except one female at 10 mg/kg): undetectable
increase in AUC0-∞ from 5 mg/kg to 20 mg/kg ([1]; single ascending dose): 8 fold
mean AUC0-∞ [2]: ~9,001 ng · h/mL
A/G ([3]; 5 mg/kg/day): 1.7 (0.2)
ALP ([3]; 5 mg/kg/day): 576.0 (132.0) U/L
ALT ([3]; 5 mg/kg/day): 112.0 (50.0) U/L
AST ([3]; 5 mg/kg/day): 69.0 (22.0) U/L
Albumin ([3]; 5 mg/kg/day): 4.5 (0.5) g/dL
CK ([3]; 5 mg/kg/day): 301.0 (38.0) U/L
Calcium ([3]; 5 mg/kg/day): 10.0 (0.4) mg/dL
Chloride ([3]; 5 mg/kg/day): 107.0 (1.5) mmol/L
Cholesterol ([3]; 5 mg/kg/day): 104.0 (17.5) mg/dL
Creatinine ([3]; 5 mg/kg/day): 0.5 (0.1) mg/dL
GGT ([3]; 5 mg/kg/day): 92.0 (14.0) U/L
Globulin ([3]; 5 mg/kg/day): 2.7 (0.4) g/dL
Glucose ([3]; 5 mg/kg/day): 60.0 (7.5) mg/dL
Phos ([3]; 5 mg/kg/day): 5.7 (0.2) mg/dL
Potassium ([3]; 5 mg/kg/day): 4.9 (0.6) mmol/L
Sodium ([3]; 5 mg/kg/day): 146.0 (0.0) mmol/L
T-Bil ([3]; 5 mg/kg/day): 0.2 (0.0) mg/dL
TP ([3]; 5 mg/kg/day): 7.6 (0.7) g/dL
Triglycerides ([3]; 5 mg/kg/day): 49.0 (8.5) mg/dL
Urea N ([3]; 5 mg/kg/day): 15.0 (4.0) mg/dL
A/G ([3]; 10 mg/kg/day): 1.6 (0.2)
ALP ([3]; 10 mg/kg/day): 915.0 (64.0) U/L
ALT ([3]; 10 mg/kg/day): 126.0 (87.5) U/L
AST ([3]; 10 mg/kg/day): 104.0 (16.0) U/L
Albumin ([3]; 10 mg/kg/day): 4.3 (0.1) g/dL
CK ([3]; 10 mg/kg/day): 1,102.0 (1,584.0) U/L
Calcium ([3]; 10 mg/kg/day): 10.0 (0.1) mg/dL
Chloride ([3]; 10 mg/kg/day): 109.0 (2.0) mmol/L
Cholesterol ([3]; 10 mg/kg/day): 91.0 (10.5) mg/dL
Creatinine ([3]; 10 mg/kg/day): 0.6 (0.1) mg/dL
GGT ([3]; 10 mg/kg/day): 88.0 (7.0) U/L
Globulin ([3]; 10 mg/kg/day): 2.7 (0.4) g/dL
Glucose ([3]; 10 mg/kg/day): 59.0 (6.5) mg/dL
Phos ([3]; 10 mg/kg/day): 5.3 (0.6) mg/dL
Potassium ([3]; 10 mg/kg/day): 5.1 (0.9) mmol/L
Sodium ([3]; 10 mg/kg/day): 146.0 (3.0) mmol/L
T-Bil ([3]; 10 mg/kg/day): 0.2 (0.1) mg/dL
TP ([3]; 10 mg/kg/day): 7.0 (0.3) g/dL
Triglycerides ([3]; 10 mg/kg/day): 49.0 (1.5) mg/dL
Urea N ([3]; 10 mg/kg/day): 16.0 (4.5) mg/dL
A/G ([3]; 15 mg/kg/day): 1.5 (0.0)
ALP ([3]; 15 mg/kg/day): 943.0 (411.0) U/L
ALT ([3]; 15 mg/kg/day): 92.0 (36.0) U/L
AST ([3]; 15 mg/kg/day): 95.0 (45.0) U/L
Albumin ([3]; 15 mg/kg/day): 4.3 (0.6) g/dL
CK ([3]; 15 mg/kg/day): 891.0 (603.0) U/L
Calcium ([3]; 15 mg/kg/day): 10.2 (0.4) mg/dL
Chloride ([3]; 15 mg/kg/day): 111.0 (1.0) mmol/L
Cholesterol ([3]; 15 mg/kg/day): 94.0 (13.0) mg/dL
Creatinine ([3]; 15 mg/kg/day): 0.7 (0.1) mg/dL
GGT ([3]; 15 mg/kg/day): 99.0 (37.0) U/L
Globulin ([3]; 15 mg/kg/day): 2.8 (0.1) g/dL
Glucose ([3]; 15 mg/kg/day): 78.0 (18.0)^c mg/dL
Phos ([3]; 15 mg/kg/day): 5.3 (0.3)^c mg/dL
Potassium ([3]; 15 mg/kg/day): 6.0 (1.0) mmol/L
Sodium ([3]; 15 mg/kg/day): 146.0 (4.0) mmol/L

Source: article PMC8923172 (Antimicrobial Agents and Chemotherapy, 2022)
